Measured values: ChEMBL document CHEMBL1811907, “Chemical and biological evaluation of dipeptidyl boronic acid proteasome inhibitors for use in prodrugs and pro-soft drugs targeting solid tumors” (J Med Chem, 2011)

Legend:
HEK293 = assay: Ratio of IC50 for intracellular chymotrypsin-like activity of 20S proteasome in human HEK293 cells to IC50 for in vitro chymotrypsin-like activity of 20S proteasome; format: cell-based
[1] = Inhibition of chymotrypsin-like activity of 20S proteasome using suc-LLVY-AMC as substrate preincubated for 10 mins before substrate addition at pH 2.0 by fluorescence assay
In short: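 Inhibitor from 0.1 M ethanol stock diluted into pH 2.0 buffer (0.148 M HCl, 0.052 M KCl) and equilibrated overnight at room temperature (24 h per text). 20S proteasome SDS-activated, preincubated 10 min with inhibitor; Suc-LLVY-AMC added; fluorescence (ex 360/em 460 nm) read after 30 min. Assay-well pH checked. Quadruplicates; variable-slope sigmoidal fit.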

[2] = Ratio of CC50 for human follicular small-cell lymphocytic leukemia cells to IC50 for intracellular chymotrypsin-like activity of 20S proteasome in human HEK293 cells
[3] = Inhibition of intracellular chymotrypsin-like activity of 20S proteasome in human HEK293 cells after 24 hrs by fluorescence plate reader; format: cell-based; conditions: HEK293, 24 h
In short: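 HEK 293 ZsGreen proteasome-sensor cells (stable ZsGreen–ornithine decarboxylase degron fusion, G418 maintenance) seeded 3.2 × 10⁴ per well, grown 24 h. Then 24 h with inhibitor at 37 °C, 5% CO₂. Cells lysed in HEPES/EDTA/5% Triton buffer for 1 h; fluorescence ex 485/em 535 nm. Quadruplicates; variable-slope sigmoidal fit.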

[4] = Cytotoxicity against human FSCLL cells after 24 hrs by MTT assay; format: cell-based
In short: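 Cells seeded at 3.2 × 10⁴ per well, grown 24 h at 37 °C, 5% CO₂, then exposed to inhibitor dilutions 24 h. Inhibitor from 0.1 M ethanol stock, pre-equilibrated overnight in pH 2.0 or pH 7.6 buffer. MTT (5 mg/mL) added for 3 h; formazan dissolved overnight in acidic Triton/isopropanol; A570 read. Quadruplicates; variable-slope sigmoidal fit.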

[5] = Inhibition of chymotrypsin-like activity of 20S proteasome using suc-LLVY-AMC as substrate preincubated for 10 mins before substrate addition at pH 7.6 by fluorescence assay
In short: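 Inhibitor from 0.1 M ethanol stock diluted into pH 7.6 buffer (25 mM HEPES, 0.5 mM EDTA) and equilibrated overnight at room temperature (24 h per text). SDS-activated 20S proteasome preincubated 10 min with inhibitor before Suc-LLVY-AMC; fluorescence ex 360/em 460 nm after 30 min. Quadruplicates; variable-slope sigmoidal fit.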

[6] = Ratio of CC50 for human follicular small-cell lymphocytic leukemia cells to IC50 for chymotrypsin-like activity of 20S proteasome at pH 2.0

Row | SMILES | Ratio IC50 (HEK293) | IC50 [1] | Ratio CC50/IC50 [2] | IC50 [3] | CC50 at 24 h [4] | IC50 [5] | Ratio CC50/IC50 [6]
1 | CC(C)C[C@H](NC(=O)[C@@H](N)Cc1cccc2ccccc12)B(O)O | 6 | 0.026 µM | 0.07 | 0.15 µM | 0.011 µM | 0.12 µM | 0.4
2 | CC(C)C[C@H](NC(=O)[C@@H](N)Cc1cc(F)cc(F)c1)B(O)O | 18 | 0.043 µM | 0.06 | 0.79 µM | 0.047 µM | 0.1 µM | 1
3 | CC[C@H](N)C(=O)N[C@@H](CC(C)C)B(O)O | > 90 | 0.11 µM | <0.2 | > 10 µM | 1.5 µM | 0.3 µM | 14
4 | CC(C)C[C@H](NC(=O)[C@@H](N)Cc1ccc2ccccc2c1)B(O)O | 13 | 0.033 µM | – | 0.45 µM | – | 0.22 µM | –
5 | CC(C)C[C@H](NC(=O)[C@@H](N)[C@@H](C)O)B(O)O | > 120 | 0.08 µM | <0.3 | > 10 µM | 2.5 µM | 0.45 µM | 30
6 | CC(C)C[C@H](NC(=O)[C@@H](N)Cc1c[nH]c2ccccc12)B(O)O | > 30 | 0.029 µM | <0.4 | > 1 µM | 0.4 µM | 0.1 µM | 14
7 | CC(C)C[C@H](NC(=O)[C@@H](N)CC(C(=O)O)C(=O)O)B(O)O | > 20 | 0.6 µM | – | > 10 µM | – | 3 µM | –
8 | CC(C)C[C@H](NC(=O)[C@@H](N)Cc1ccccc1F)B(O)O | 41 | 0.076 µM | – | 3.1 µM | – | 0.14 µM | –
9 | CC(C)C[C@H](NC(=O)[C@@H](N)C(C)(C)C)B(O)O | > 110 | 0.1 µM | <0.07 | > 10 µM | 0.71 µM | 0.15 µM | 7
10 | CC(C)C[C@H](NC(=O)[C@@H](N)CC(N)=O)B(O)O | > 160 | 0.063 µM | – | > 10 µM | – | 0.77 µM | –
11 | CC(C)C[C@H](NC(=O)[C@@H](N)C(c1ccccc1)c1ccccc1)B(O)O | 9 | 0.11 µM | – | 1 µM | – | 0.35 µM | –
12 | CC(C)C[C@H](NC(=O)[C@@H](NC(=O)c1cnccn1)C(C)(C)O)B(O)O | 15 | 0.034 µM | – | 0.52 µM | – | 0.028 µM | –
13 | CC(C)C[C@H](NC(=O)[C@@H](N)Cc1cccc(F)c1)B(O)O | 16 | 0.082 µM | – | 1.3 µM | – | 0.11 µM | –
14 | CC(C)C[C@H](NC(=O)[C@@H](N)Cc1ccc(F)cc1)B(O)O | > 170 | 0.06 µM | <0.01 | > 10 µM | 0.079 µM | 0.13 µM | 1.3
15 | CC(C)C[C@H](NC(=O)CNC(=O)c1cnccn1)B(O)O | 16 | 0.11 µM | – | 1.8 µM | – | 0.18 µM | –
16 | CC(C)C[C@H](NC(=O)[C@@H](N)Cc1ccc(O)cc1)B(O)O | > 240 | 0.042 µM | <0.02 | > 10 µM | 0.16 µM | 0.12 µM | 4
17 | CC(C)C[C@H](NC(=O)[C@@H](N)Cc1ccc(F)c(F)c1)B(O)O | 26 | 0.081 µM | – | 2.1 µM | – | 0.15 µM | –
18 | CC(C)C[C@H](NC(=O)[C@@H](NC(=O)c1cnccn1)[C@@H](C)O)B(O)O | 65 | 0.012 µM | 0.12 | 0.79 µM | 0.1 µM | 0.025 µM | 8
19 | CC(C)C[C@H](NC(=O)[C@@H](N)Cc1ccc(-c2ccccc2)cc1)B(O)O | 30 | 0.05 µM | – | 1.4 µM | – | 0.4 µM | –
20 | CC(C)C[C@H](NC(=O)[C@H](CO)NC(=O)c1cnccn1)B(O)O | 150 | 0.016 µM | 0.08 | 2.5 µM | 0.21 µM | 0.018 µM | 13
21 | CC(C)C[C@H](NC(=O)[C@@H](N)Cc1c(F)c(F)c(F)c(F)c1F)B(O)O | 20 | 0.17 µM | – | 3.3 µM | – | 0.47 µM | –
22 | CC(C)C[C@H](NC(=O)CN(C)C)B(O)O | > 280 | 0.036 µM | – | > 10 µM | – | 0.61 µM | –
23 | CC(C)C[C@H](NC(=O)[C@@H](N)C(C)(C)O)B(O)O | > 110 | 0.09 µM | – | > 10 µM | – | 0.15 µM | –
24 | CC(C)C[C@H](NC(=O)[C@@H](N)CC(C)C)B(O)O | > 150 | 0.066 µM | – | > 10 µM | – | 0.17 µM | –
25 | CCCC[C@H](N)C(=O)N[C@@H](CC(C)C)B(O)O | > 130 | 0.075 µM | <0.1 | > 10 µM | 0.95 µM | 0.3 µM | 13
26 | CCC[C@H](N)C(=O)N[C@@H](CC(C)C)B(O)O | > 90 | 0.11 µM | <0.1 | > 10 µM | 1.1 µM | 0.54 µM | 10
27 | CC(C)C[C@H](NC(=O)[C@@H](N)Cc1cnc[nH]1)B(O)O | > 20 | 0.51 µM | – | > 1 µM | – | 5.2 µM | –
28 | CNCC(=O)N[C@@H](CC(C)C)B(O)O | > 260 | 0.039 µM | <0.07 | > 10 µM | 0.16 µM | 2.2 µM | 4.1
29 | CC(C)C[C@H](NC(=O)[C@@H](N)C1CCCCC1)B(O)O | > 40 | 0.24 µM | – | > 10 µM | – | 0.9 µM | –
30 | CC(C)C[C@H](NC(=O)[C@@H](N)CO)B(O)O | > 50 | 0.19 µM | <0.2 | > 10 µM | 1.7 µM | 1.1 µM | 8.9
